In brackets after ≈: the same amount, converted by molar mass. Activity calls are given as the source filed them. The rule behind the calls is not given here.
Legend:
[1] = target: T1, tRNA (guanine-N(1)-)-methyltransferase (Pseudomonas aeruginosa (strain ATCC 15692 / DSM 22644 / CIP 104116 / JCM14847 / LMG 12228 / 1C / PRS 101 / PAO1), UniProt Q9HXQ1); assay: (§1) Inhibition of Pseudomonas aeruginosa tRNA (guanine(37)-N1)-methyltransferase (Leu5 to Asp25 residues) expressed in Escherichia coli BL21 Rosetta (DE3) assessed as reduction in S-adenosyl-L-homocysteine production preincubated for 15 mins followed by 4.5 uM of tRNALeu(CAG) substrate and SAM addition and measured after 45 mins by MTase-Glo assay
T1 sequence (Q9HXQ1 whole entry): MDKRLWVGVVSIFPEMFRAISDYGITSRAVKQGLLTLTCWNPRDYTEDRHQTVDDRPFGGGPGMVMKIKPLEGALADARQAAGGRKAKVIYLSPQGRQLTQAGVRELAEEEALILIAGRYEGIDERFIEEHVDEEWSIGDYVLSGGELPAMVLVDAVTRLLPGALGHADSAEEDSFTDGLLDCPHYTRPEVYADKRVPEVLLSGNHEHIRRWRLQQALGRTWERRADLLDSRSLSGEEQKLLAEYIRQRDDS
How it was run: (§2)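 tRNA competition: same MTase-Glo assay with 8 nM PaTrmD and 2 μM SAM, 15 min preincubation and 45 min reaction at 37 °C. tRNALeu(CAG) at 1.5, 4.5 or 15 μM. IC50 from dose–response curves, duplicate data points.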

[2] = target: T2, tRNA (guanine-N(1)-)-methyltransferase (Pseudomonas aeruginosa (strain ATCC 15692 / DSM 22644 / CIP 104116 / JCM14847 / LMG 12228 / 1C / PRS 101 / PAO1)) (UniProt Q9HXQ1); assay: Binding affinity to Pseudomonas aeruginosa tRNA (guanine(37)-N1)-methyltransferase (Leu5 to Asp25 residues) expressed in Escherichia coli BL21 (DE3) Rosetta T1R cells assessed as dissociation rate constant by surface plasmon resonance assay
T2 sequence (whole entry): T1 sequence (Q9HXQ1 whole entry)
How it was run: (§3)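 SPR at 25 °C. His-tagged TrmD (50 μg/mL) captured on an anti-His antibody surface (about 2200 RU), with a blank reference cell. Buffer: 50 mM Tris-HCl pH 8, 150 mM NaCl, 1 mM MgCl2, 1 mM DTT, 0.05% Tween-20. Analyte in 2-fold dilutions, injected lowest to highest at 30 μL/min, 30 s contact, 240 s dissociation. KD from steady-state affinity fit.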

[3] = target: T1, tRNA (guanine-N(1)-)-methyltransferase; assay: Binding affinity to Pseudomonas aeruginosa tRNA (guanine(37)-N1)-methyltransferase (Leu5 to Asp25 residues) expressed in Escherichia coli BL21 (DE3) Rosetta T1R cells by surface plasmon resonance assay; how it was run: as §3
[4] = target: T3, tRNA (guanine-N(1)-)-methyltransferase (Staphylococcus aureus (strain NCTC 8325 / PS 47)) (UniProt Q2FZ43); assay: Binding affinity to full length Staphylococcus aureus tRNA (guanine(37)-N1)-methyltransferase expressed in Escherichia coli BL21 (DE3) assessed as thermal stabilization of protein by measuring change in melting temperature at 0.1 mM by SYPRO orange based thermal shift assay
T3 sequence (whole entry): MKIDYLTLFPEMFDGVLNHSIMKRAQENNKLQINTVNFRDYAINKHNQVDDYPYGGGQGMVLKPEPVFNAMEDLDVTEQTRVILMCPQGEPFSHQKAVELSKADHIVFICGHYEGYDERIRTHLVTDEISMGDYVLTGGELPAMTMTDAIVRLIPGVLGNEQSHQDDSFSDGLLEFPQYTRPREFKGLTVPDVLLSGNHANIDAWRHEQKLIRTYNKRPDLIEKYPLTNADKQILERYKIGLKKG

[5] = target: T4, tRNA (guanine-N(1)-)-methyltransferase (Mycobacterium tuberculosis (strain ATCC 25618 / H37Rv)) (UniProt P9WFY7); assay: Binding affinity to full length Mycobacterium tuberculosis tRNA (guanine(37)-N1)-methyltransferase expressed in Escherichia coli BL21 (DE3) assessed as dissociation rate constant by surface plasmon resonance assay; how it was run: as §3
T4 sequence (whole entry): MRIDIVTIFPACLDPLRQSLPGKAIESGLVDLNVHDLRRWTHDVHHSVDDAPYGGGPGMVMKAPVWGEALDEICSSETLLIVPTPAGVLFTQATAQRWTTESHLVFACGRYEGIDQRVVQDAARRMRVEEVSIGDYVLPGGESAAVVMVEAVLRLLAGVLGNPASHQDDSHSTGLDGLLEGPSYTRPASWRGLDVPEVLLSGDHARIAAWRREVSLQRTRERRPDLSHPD

[6] = target: T1, tRNA (guanine-N(1)-)-methyltransferase; assay: as §1, with “15” for “4.5”; how it was run: as §2
Streptococcus pneumoniae [7] = assay: Bactericidal activity against Streptococcus pneumoniae ATCC 49619 assessed as reduction in CFU at 1 to 4 times MIC90 incubated for 24 hrs; format: functional; settings: ATCC 49619, 24 h, read-out: MBC99.9
Escherichia coli = assay: Antibacterial activity against Escherichia coli BW25113 incubated for 24 hrs by serial broth microdilution method; format: functional, organism-based
How it was run: (§4)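 Log-phase cultures from four colonies grown overnight at 37 °C, inoculated at ~5×10^5 cells/mL in cation-adjusted Mueller–Hinton broth with serially diluted compound. Grown 24 h at 37 °C, then OD600 read. MIC50/MIC90 are the concentrations giving 50%/90% growth inhibition relative to drug-free controls. Two independent experiments in duplicate.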

Salmonella enteritidis [8] = assay: Bactericidal activity against Salmonella enteritidis ATCC 13076 assessed as reduction in CFU at 1 to 4 times MIC90 incubated for 24 hrs; format: functional; settings: Salmonella enterica subsp. enterica serovar Enteritidis
Acinetobacter baumannii = assay: Bactericidal activity against Acinetobacter baumannii ATCC 17961 assessed as reduction in CFU at 1 to 4 times MIC90 incubated for 24 hrs; format: functional; settings: ATCC 17961, 24 h, read-out: MBC99.9
Enterococcus faecalis = assay: Bactericidal activity against Enterococcus faecalis ATCC 51299 assessed as reduction in CFU at 1 to 4 times MIC90 incubated for 24 hrs; format: functional, organism-based
Streptococcus pneumoniae [9] = assay: Antibacterial activity against Streptococcus pneumoniae ATCC 49619 incubated for 24 hrs by serial broth microdilution method; format: functional; settings: ATCC 49619, 24 h
How it was run: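 Cultured in MH medium plus 3% defibrinated sheep blood at 37 °C, 5% CO2. Log-phase inoculum ~5×10^5 cells/mL was exposed to serial compound dilutions for 24 h. MIC50/MIC90 are relative to drug-free controls. Two independent experiments in duplicate.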

Salmonella enteritidis [10] = assay: Antibacterial activity against Salmonella enteritidis ATCC 13076 incubated for 24 hrs by serial broth microdilution method; format: functional; settings: Salmonella enterica subsp. enterica serovar Enteritidis; how it was run: as §4
[11] = system: Mycolicibacterium smegmatis; assay: Antibacterial activity against Mycolicibacterium smegmatis MC2 155 incubated for 24 hrs by serial broth microdilution method; format: functional; settings: MC2 155, 24 h
How it was run: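 Growth read by OD600. MRSA in cation-adjusted Mueller–Hinton broth, M. smegmatis in complete 7H9. MIC50 and MIC90 are 50% and 90% growth inhibition versus drug-free controls. Two independent experiments, each in duplicate.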

Pseudomonas aeruginosa = assay: Bactericidal activity against Pseudomonas aeruginosa PA14 assessed as reduction in CFU at 1 to 4 times MIC90 incubated for 24 hrs; format: functional, organism-based

| Compound | IC50 [1] [nM] | Kdiss [2] [s⁻¹] | Kd [3] [nM] | ΔTm [4] [°C] | Kdiss [5] [s⁻¹] | IC50 [6] [nM] | MBC (Streptococcus pneumoniae [7]) [µM] | MIC50 (Escherichia coli) | MIC90 (Escherichia coli) | MBC99.9 (Salmonella enteritidis [8]) | MBC (Acinetobacter baumannii) [µM] | MBC99.9 (Enterococcus faecalis) | MIC50 (Streptococcus pneumoniae [9]) [µM] | MIC90 (Streptococcus pneumoniae [9]) [µM] | MIC50 (Salmonella enteritidis [10]) | MIC90 (Salmonella enteritidis [10]) | MIC50 [11] [µM] | MBC99.9 (Pseudomonas aeruginosa) |
| --- | --- | --- | --- | --- | --- | --- | --- | --- | --- | --- | --- | --- | --- | --- | --- | --- | --- | --- |
| NC1CCN(Cc2ccc(CNC(=O)c3csc4nc[nH]c(=O)c34)cc2)CC1 | 330 | 0.0117 | 91 | 1 to 13 | 0.209 | 840 | – | – | – | – | – | – | – | – | – | – | – | – |
| CCCCCCCCNCc1ccc(CNC(=O)c2csc3nc[nH]c(=O)c23)cc1 | 60 | 0.0218 | 1.6 | – | 0.12 | 260 | > 100 | inactive | inactive | inactive | > 100 | inactive | 60 (≈ 25.6 µg/mL) | 73 (≈ 31.1 µg/mL) | inactive | inactive | 58 (≈ 24.7 µg/mL) | inactive |

From ChEMBL document CHEMBL4373727, “Thienopyrimidinone Derivatives That Inhibit Bacterial tRNA (Guanine37-N1)-Methyltransferase (TrmD) by Restructuring the Active Site with a Tyrosine-Flipping Mechanism” (J Med Chem, 2019)
